Measured values as given in ChEMBL document CHEMBL5385905, “Design, synthesis and characterisation of a novel type II B-RAF paradox breaker inhibitor” (Eur J Med Chem, 2023).
Activity calls are given as the source filed them. The rule behind the calls is not given here.

Assays:
A-375 [1] = assay: Cytotoxicity against human A-375 cells incubated for 96 hrs by MTT assay; format: functional, cell-based; details: A-375, 96 h
Outline: (§1)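 SW620 (ATCC) seeded at 4000 cells/well and A375 (ATCC) at 1000 cells/well in 96-well format. Compounds added the next day at increasing concentrations. Exposure 96 h. Viability read by MTT method per Mosmann.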

A-375 [2] = assay: Inhibition of MAPK pathway in human A-375 cells expressing B-RAF V600E mutant assessed as downregulation of MEK phosphorylation incubated for 1 to 4 hrs by immunoblotting analysis; format: cell-based; details: time 1-4 hrs
Outline: (§2)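 SW620 seeded at 750 000 and A375 at 300 000 cells/well in 6-well format, grown 48 h to 75% confluence. Treated with increasing compound concentrations for 1 or 4 h. Lysis in 10 mM Tris-HCl, 1% SDS, 20 mM Na3VO4. 10–25 µg protein run on SDS-PAGE, transferred to PVDF, probed for MEK, phospho-MEK, phospho-ERK, B-Raf and actin. Read by LI-COR Odyssey.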

[3] = molecular target: Tyrosine-protein kinase Fgr (Homo sapiens) (UniProt P09769); assay: Inhibition of FGR (unknown origin) at 1 uM relative to control
SW620 [4] = assay: Inhibition of MAPK pathway in human SW620 cells expressing wild type B-RAF assessed as downregulation of ERK phosphorylation incubated for 1 to 4 hrs by immunoblotting analysis; format: cell-based; details: time 1-4 hrs; outline: as §2
SW-620 [5] = assay: Cytotoxicity against human SW620 cells incubated for 96 hrs by MTT assay; format: functional, cell-based; outline: as §1
[6] = molecular target: T1, Dual specificity mitogen-activated protein kinase kinase 5 (Homo sapiens) (UniProt Q13163); assay: Inhibition of MEK5 (unknown origin) at 1 uM relative to control
T1 sequence (whole entry): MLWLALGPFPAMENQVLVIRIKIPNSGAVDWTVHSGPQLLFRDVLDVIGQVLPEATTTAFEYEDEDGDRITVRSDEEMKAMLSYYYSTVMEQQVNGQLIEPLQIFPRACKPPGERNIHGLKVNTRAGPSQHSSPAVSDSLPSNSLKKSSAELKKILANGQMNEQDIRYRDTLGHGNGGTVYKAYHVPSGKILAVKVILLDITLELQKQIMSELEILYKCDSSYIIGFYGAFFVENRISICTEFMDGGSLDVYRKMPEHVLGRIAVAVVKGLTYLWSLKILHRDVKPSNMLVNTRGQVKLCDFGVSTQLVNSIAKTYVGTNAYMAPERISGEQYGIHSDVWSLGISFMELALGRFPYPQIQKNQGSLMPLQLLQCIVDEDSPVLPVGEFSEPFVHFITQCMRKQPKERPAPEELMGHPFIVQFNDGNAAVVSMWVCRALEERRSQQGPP

A-375 [7] = assay: Inhibition of MAPK pathway in human A-375 cells expressing B-RAF V600E mutant assessed as downregulation of ERK phosphorylation incubated for 1 to 4 hrs by immunoblotting analysis; format: cell-based; details: time 1-4 hrs; outline: as §2
[8] = molecular target: RAF proto-oncogene serine/threonine-protein kinase (Homo sapiens) (UniProt P04049); assay: Inhibition of RAF1 (unknown origin) at 1 uM relative to control
[9] = molecular target: Platelet-derived growth factor receptor beta (Homo sapiens) (UniProt P09619); assay: Inhibition of PDGFRB (unknown origin) at 1 uM relative to control
SW-620 [10] = assay: Cytotoxicity against human SW620 cells expressing wild type B-RAF assessed as inhibition of cell proliferation incubated for 96 hrs by MTT assay; format: functional, cell-based; outline: as §1
[11] = molecular target: Dual specificity mitogen-activated protein kinase kinase 4 (Homo sapiens) (UniProt P45985); assay: Inhibition of MEK4 (unknown origin) at 1 uM relative to control
A-375 [12] = assay: Cytotoxicity against human A-375 cells expressing B-RAF V600E mutant assessed as inhibition of cell proliferation incubated for 96 hrs by MTT assay; format: functional, cell-based; outline: as §1
[13] = molecular target: Mast/stem cell growth factor receptor Kit (Homo sapiens) (UniProt P10721); assay: Inhibition of KIT (unknown origin) at 1 uM relative to control
SW620 [14] = assay: Inhibition of MAPK pathway in human SW620 cells expressing wild type B-RAF assessed as downregulation of MEK phosphorylation incubated for 1 to 4 hrs by immunoblotting analysis; format: cell-based; details: time 1-4 hrs; outline: as §2
[15] = molecular target: Tyrosine-protein kinase Blk (Homo sapiens) (UniProt P51451); assay: Inhibition of BLK (unknown origin) at 1 uM relative to control
[16] = molecular target: Serine/threonine-protein kinase B-raf (Homo sapiens, UniProt P15056, V600E); assay: Inhibition of B-RAF V600E mutant (unknown origin) expressed in Escherichia coli BL21 (DE3)
[17] = molecular target: Serine/threonine-protein kinase VRK2 (Homo sapiens) (UniProt Q86Y07); assay: Inhibition of VRK2 (unknown origin) at 1 uM relative to control
[18] = molecular target: Serine/threonine-protein kinase B-raf (Homo sapiens, UniProt P15056); assay: Inhibition of wild type B-RAF (unknown origin) expressed in Escherichia coli BL21 (DE3)
[19] = molecular target: Platelet-derived growth factor receptor alpha (Homo sapiens) (UniProt P16234); assay: Inhibition of PDGFRA (unknown origin) at 1 uM relative to control
[20] = molecular target: Vascular endothelial growth factor receptor 2 (Homo sapiens) (UniProt P35968); assay: Inhibition of VEGFR2 (unknown origin) at 1 uM relative to control
[21] = molecular target: Vascular endothelial growth factor receptor 3 (Homo sapiens) (UniProt P35916); assay: Inhibition of FLT4 (unknown origin) at 1 uM relative to control
SW620 [22] = assay: Inhibition of MAPK pathway in human SW620 cells expressing wild type B-RAF assessed as effect on ERK protein expression incubated for 1 to 4 hrs by immunoblotting analysis; format: cell-based; details: time 1-4 hrs
[23] = molecular target: Proto-oncogene tyrosine-protein kinase receptor Ret (Homo sapiens) (UniProt P07949); assay: Inhibition of RET (unknown origin) at 1 uM relative to control
[24] = molecular target: Proto-oncogene tyrosine-protein kinase Src (Homo sapiens) (UniProt P12931); assay: Inhibition of SRC (unknown origin) at 1 uM relative to control
[25] = molecular target: Tyrosine-protein kinase CSK (Homo sapiens) (UniProt P41240); assay: Inhibition of CSK (unknown origin) at 1 uM relative to control
[26] = molecular target: Tyrosine-protein kinase Yes (Homo sapiens) (UniProt P07947); assay: Inhibition of YES (unknown origin) at 1 uM relative to control
[27] = molecular target: Macrophage colony-stimulating factor 1 receptor (Homo sapiens) (UniProt P07333); assay: Inhibition of CSF1R (unknown origin) at 1 uM relative to control
[28] = molecular target: Mitogen-activated protein kinase 11 (Homo sapiens) (UniProt Q15759); assay: Inhibition of p-38 beta (unknown origin) at 1 uM relative to control
[29] = molecular target: Tyrosine-protein kinase TXK (Homo sapiens) (UniProt P42681); assay: Inhibition of TXK (unknown origin) at 1 uM relative to control
[30] = molecular target: Tyrosine-protein kinase HCK (Homo sapiens) (UniProt P08631); assay: Inhibition of HCK (unknown origin) at 1 uM relative to control
[31] = molecular target: Mitogen-activated protein kinase 14 (Homo sapiens) (UniProt Q16539); assay: Inhibition of p-38 alpha (unknown origin) at 1 uM relative to control
[32] = molecular target: Tyrosine-protein kinase ABL1 (Homo sapiens) (UniProt P00519); assay: Inhibition of ABL1 (unknown origin) at 1 uM relative to control
[33] = molecular target: Tyrosine-protein kinase Lyn (Homo sapiens) (UniProt P07948); assay: Inhibition of LYN (unknown origin) at 1 uM relative to control
[34] = molecular target: Tyrosine-protein kinase Fyn (Homo sapiens) (UniProt P06241); assay: Inhibition of FYN (unknown origin) at 1 uM relative to control
[35] = molecular target: Vascular endothelial growth factor receptor 1 (Homo sapiens) (UniProt P17948); assay: Inhibition of FLT1 (unknown origin) at 1 uM relative to control
[36] = molecular target: Ribosomal protein S6 kinase alpha-1 (Homo sapiens) (UniProt Q15418); assay: Inhibition of RSK1 (unknown origin) at 1 uM relative to control
[37] = molecular target: Tyrosine-protein kinase Lck (Homo sapiens) (UniProt P06239); assay: Inhibition of LCK (unknown origin) at 1 uM relative to control
[38] = molecular target: Fibroblast growth factor receptor 1 (Homo sapiens) (UniProt P11362); assay: Inhibition of FGFR1 (unknown origin) at 1 uM relative to control
[39] = molecular target: Receptor-type tyrosine-protein kinase FLT3 (Homo sapiens) (UniProt P36888); assay: Inhibition of FLT3 (unknown origin) at 1 uM relative to control
[40] = molecular target: Cyclin-dependent kinase 19 (Homo sapiens) (UniProt Q9BWU1); assay: Inhibition of CDK11 (unknown origin) at 1 uM relative to control
[41] = molecular target: Mitogen-activated protein kinase kinase kinase kinase 4 (Homo sapiens) (UniProt O95819); assay: Inhibition of MAP4K4 (unknown origin) at 1 uM relative to control
[42] = molecular target: Cytoplasmic tyrosine-protein kinase BMX (Homo sapiens) (UniProt P51813); assay: Inhibition of BMX (unknown origin) at 1 uM relative to control
[43] = molecular target: Fibroblast growth factor receptor 2 (Homo sapiens) (UniProt P21802); assay: Inhibition of FGFR2 (unknown origin) at 1 uM relative to control
[44] = Homo sapiens, SW-620, 96 h, read-out: IC50

Mast/stem cell growth factor receptor Kit (Homo sapiens), sequence (P10721 whole entry): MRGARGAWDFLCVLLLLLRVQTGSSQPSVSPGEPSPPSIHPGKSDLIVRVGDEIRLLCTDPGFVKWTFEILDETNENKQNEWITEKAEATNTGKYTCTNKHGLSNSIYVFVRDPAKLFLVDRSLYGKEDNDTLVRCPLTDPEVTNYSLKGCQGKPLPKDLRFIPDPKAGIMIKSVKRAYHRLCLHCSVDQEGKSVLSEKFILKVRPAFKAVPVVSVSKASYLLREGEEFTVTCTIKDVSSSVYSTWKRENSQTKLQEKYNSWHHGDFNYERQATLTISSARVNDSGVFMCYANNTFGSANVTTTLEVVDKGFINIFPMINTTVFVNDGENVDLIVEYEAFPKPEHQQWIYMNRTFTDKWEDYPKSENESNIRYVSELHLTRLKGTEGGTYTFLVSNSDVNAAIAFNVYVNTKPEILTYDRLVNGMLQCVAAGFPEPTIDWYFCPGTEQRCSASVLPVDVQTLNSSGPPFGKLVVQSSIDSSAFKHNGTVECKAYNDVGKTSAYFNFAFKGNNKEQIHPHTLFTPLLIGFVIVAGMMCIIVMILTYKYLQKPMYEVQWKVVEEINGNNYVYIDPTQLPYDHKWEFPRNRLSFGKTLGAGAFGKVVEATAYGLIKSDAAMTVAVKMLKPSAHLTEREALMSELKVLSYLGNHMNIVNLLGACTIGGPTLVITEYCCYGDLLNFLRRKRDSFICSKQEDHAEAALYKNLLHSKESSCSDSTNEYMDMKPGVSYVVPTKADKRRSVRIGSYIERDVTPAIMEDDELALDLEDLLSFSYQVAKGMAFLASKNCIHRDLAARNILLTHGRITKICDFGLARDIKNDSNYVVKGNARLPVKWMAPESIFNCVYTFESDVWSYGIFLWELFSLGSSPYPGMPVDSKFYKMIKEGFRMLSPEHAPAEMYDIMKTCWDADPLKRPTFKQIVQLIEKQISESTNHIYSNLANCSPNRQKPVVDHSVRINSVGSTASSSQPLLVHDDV
Tyrosine-protein kinase Fgr (Homo sapiens), sequence (P09769 2-529 limits assumed): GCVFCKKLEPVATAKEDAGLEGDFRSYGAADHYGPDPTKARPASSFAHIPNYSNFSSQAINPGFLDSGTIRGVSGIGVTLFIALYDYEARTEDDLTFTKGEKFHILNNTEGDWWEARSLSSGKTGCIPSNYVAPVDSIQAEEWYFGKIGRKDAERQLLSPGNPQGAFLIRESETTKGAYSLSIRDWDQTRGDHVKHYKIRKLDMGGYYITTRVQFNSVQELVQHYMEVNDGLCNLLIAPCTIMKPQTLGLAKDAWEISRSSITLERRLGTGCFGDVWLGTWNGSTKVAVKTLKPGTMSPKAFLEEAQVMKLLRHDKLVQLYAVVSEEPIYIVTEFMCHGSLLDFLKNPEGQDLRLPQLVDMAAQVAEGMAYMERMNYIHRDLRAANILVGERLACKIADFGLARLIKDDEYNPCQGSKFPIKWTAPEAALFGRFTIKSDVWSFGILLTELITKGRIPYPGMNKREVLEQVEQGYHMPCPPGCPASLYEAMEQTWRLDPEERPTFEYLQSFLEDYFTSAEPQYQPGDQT
Platelet-derived growth factor receptor beta (Homo sapiens), sequence (P09619 whole entry): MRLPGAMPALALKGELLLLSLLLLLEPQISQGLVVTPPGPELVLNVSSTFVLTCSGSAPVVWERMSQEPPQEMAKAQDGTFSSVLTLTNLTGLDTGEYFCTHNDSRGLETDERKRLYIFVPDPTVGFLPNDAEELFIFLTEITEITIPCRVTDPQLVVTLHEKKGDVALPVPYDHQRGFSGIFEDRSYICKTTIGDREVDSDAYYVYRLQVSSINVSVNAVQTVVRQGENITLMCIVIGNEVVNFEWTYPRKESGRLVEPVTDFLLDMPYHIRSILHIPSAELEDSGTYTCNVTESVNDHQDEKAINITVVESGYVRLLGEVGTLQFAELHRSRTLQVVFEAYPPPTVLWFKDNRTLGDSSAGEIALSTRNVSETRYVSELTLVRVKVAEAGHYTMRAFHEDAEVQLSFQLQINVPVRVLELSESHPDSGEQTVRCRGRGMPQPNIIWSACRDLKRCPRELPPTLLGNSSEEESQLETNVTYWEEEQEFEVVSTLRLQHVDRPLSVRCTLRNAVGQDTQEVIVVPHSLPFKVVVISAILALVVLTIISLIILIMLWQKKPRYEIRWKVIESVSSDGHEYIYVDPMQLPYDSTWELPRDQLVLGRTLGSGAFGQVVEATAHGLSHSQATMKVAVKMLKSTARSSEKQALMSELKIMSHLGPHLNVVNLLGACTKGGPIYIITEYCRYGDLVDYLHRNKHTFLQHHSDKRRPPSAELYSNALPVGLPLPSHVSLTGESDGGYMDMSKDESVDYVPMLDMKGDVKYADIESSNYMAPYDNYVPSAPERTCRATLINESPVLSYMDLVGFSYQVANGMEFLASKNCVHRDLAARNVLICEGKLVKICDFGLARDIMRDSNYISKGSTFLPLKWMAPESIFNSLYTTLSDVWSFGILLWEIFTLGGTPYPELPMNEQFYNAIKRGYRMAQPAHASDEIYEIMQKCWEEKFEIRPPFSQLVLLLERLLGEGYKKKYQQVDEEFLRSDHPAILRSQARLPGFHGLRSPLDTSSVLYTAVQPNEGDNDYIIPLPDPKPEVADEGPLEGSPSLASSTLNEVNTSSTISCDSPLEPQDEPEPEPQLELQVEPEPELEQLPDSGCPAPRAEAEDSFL
RAF proto-oncogene serine/threonine-protein kinase (Homo sapiens), sequence (P04049 whole entry): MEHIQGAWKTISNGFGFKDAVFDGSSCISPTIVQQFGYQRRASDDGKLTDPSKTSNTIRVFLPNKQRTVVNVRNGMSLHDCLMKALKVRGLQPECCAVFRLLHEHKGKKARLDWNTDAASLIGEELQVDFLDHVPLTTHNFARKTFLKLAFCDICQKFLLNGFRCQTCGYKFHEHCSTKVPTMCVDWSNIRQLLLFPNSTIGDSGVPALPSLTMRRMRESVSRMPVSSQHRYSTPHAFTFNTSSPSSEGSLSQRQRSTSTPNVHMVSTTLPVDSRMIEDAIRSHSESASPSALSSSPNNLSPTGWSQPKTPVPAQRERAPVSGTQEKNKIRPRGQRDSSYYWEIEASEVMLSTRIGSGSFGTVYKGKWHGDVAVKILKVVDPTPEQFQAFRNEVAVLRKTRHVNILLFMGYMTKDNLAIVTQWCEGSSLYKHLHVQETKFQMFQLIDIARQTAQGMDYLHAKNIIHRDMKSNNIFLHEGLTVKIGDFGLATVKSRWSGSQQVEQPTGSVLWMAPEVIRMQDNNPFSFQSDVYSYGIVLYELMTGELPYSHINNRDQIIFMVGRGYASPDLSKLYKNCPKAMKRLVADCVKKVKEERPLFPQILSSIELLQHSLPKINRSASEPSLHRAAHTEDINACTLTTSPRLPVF
Tyrosine-protein kinase Blk (Homo sapiens), sequence (P51451 2-505 limits assumed): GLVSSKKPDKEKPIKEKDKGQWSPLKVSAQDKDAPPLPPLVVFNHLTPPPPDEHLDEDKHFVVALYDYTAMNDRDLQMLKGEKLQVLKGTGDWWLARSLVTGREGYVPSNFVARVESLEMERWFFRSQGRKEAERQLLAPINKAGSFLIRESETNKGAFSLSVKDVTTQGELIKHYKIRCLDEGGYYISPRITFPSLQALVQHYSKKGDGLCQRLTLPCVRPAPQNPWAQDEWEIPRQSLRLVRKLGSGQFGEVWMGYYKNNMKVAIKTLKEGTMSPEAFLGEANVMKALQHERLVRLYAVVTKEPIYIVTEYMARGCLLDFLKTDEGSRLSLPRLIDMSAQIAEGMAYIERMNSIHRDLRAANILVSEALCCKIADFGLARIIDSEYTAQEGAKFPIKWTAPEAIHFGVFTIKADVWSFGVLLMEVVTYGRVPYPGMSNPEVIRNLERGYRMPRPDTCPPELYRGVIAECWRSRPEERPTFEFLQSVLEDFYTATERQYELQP
Proto-oncogene tyrosine-protein kinase Src (Homo sapiens), sequence (P12931 2-536 limits assumed): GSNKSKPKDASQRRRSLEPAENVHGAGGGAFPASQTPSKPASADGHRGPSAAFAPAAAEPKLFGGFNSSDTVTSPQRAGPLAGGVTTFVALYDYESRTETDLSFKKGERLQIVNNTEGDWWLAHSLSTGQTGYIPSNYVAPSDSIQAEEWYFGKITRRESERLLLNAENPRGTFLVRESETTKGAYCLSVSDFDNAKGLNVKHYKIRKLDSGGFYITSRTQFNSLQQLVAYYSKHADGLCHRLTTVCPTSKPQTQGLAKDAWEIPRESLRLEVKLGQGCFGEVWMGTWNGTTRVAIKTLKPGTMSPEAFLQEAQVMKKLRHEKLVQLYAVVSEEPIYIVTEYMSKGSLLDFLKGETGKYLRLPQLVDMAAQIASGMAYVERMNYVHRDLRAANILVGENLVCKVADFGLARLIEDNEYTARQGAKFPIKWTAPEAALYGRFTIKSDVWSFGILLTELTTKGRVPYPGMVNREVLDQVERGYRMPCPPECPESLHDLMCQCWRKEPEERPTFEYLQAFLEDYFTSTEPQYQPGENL
Tyrosine-protein kinase CSK (Homo sapiens), sequence (P41240 2-450 limits assumed): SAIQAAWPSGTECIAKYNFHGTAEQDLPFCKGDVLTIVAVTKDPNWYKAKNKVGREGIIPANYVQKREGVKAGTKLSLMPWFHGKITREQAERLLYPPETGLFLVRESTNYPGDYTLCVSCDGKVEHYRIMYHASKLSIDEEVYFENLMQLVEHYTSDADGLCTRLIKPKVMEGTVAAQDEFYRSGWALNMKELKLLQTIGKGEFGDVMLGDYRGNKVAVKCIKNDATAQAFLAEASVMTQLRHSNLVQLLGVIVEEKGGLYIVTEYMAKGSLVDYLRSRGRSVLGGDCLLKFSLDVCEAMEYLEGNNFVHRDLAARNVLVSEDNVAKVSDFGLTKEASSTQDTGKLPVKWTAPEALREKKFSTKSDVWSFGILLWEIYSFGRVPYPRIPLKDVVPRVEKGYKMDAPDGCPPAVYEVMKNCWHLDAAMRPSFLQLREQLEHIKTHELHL

CCCS(=O)(=O)Nc1ccc(F)c(C(=O)c2c[nH]c3ncc(-c4ccc(Cl)cc4)cc23)c1F [VEMURAFENIB]
IC50 (A-375 [1]): 90 nM
inhibition (A-375 [2]): Active
inhibition [3]: > 80%
inhibition (SW620 [4]): inactive
IC50 (SW-620 [5]; sw-620): Not Active
inhibition [6]: > 80%
inhibition (A-375 [7]): Active
inhibition [8]: > 80%
inhibition [9]: > 80%
Activity (SW-620 [10]): inactive
inhibition [11]: > 80%
Activity (A-375 [12]): Active
inhibition [13]: > 80%
inhibition (SW620 [14]): inactive

CCN(C)S(=O)(=O)Nc1ccc(F)c(C(=O)c2c[nH]c3ncc(-c4ccc(Cl)cc4)cc23)c1F
IC50 (A-375 [1]): 560 nM
inhibition (A-375 [2]): Active
inhibition [3]: > 80%
IC50 (SW-620 [5]; sw-620): Not Active
inhibition [6]: > 80%
inhibition [15]: > 80%
inhibition (A-375 [7]): Active
inhibition [9]: > 80%
Activity (SW-620 [10]): inactive
IC50 [16]: 1410 nM
inhibition [17]: > 80%
Activity (A-375 [12]): Active
IC50 [18]: 690 nM

Cc1ccc(NC(=O)c2cccc(C(C)(C)C#N)c2)cc1Nc1ccc2ncn(C)c(=O)c2c1
IC50 (A-375 [1]): 40 nM
inhibition [19]: > 80%
inhibition (A-375 [2]): Active
inhibition [20]: > 80%
inhibition [21]: > 80%
inhibition (SW620 [22]): inactive
IC50 (SW-620 [5]; [44]): 170 nM
inhibition [6]: > 80%
inhibition [15]: > 80%
inhibition [23]: > 80%
inhibition [24]: > 80%
inhibition [25]: > 80%
inhibition [26]: > 80%
inhibition (A-375 [7]): Active
inhibition [27]: > 80%
inhibition [8]: > 80%
inhibition [28]: > 80%
inhibition [29]: > 80%
inhibition [30]: > 80%
inhibition [31]: > 80%
inhibition [9]: > 80%
inhibition [32]: > 80%
Activity (SW-620 [10]): Active
Activity (A-375 [12]): Active
inhibition [33]: > 80%
inhibition [34]: > 80%
inhibition [35]: > 80%
inhibition [13]: > 80%
inhibition [36]: > 80%
inhibition [37]: > 80%

CCCS(=O)(=O)Nc1ccc(F)c(C(=O)c2c[nH]c3ncc(Cl)cc23)c1F
inhibition [3]: > 80%
inhibition [6]: > 80%
inhibition [8]: > 80%
inhibition [11]: > 80%
inhibition [13]: > 80%

CC(C)(C#N)c1cccc(C(=O)Nc2ccc(F)c(C(=O)c3c[nH]c4ncc(Cl)cc34)c2F)c1
IC50 (A-375 [1]): ~10000 nM
inhibition [19]: > 80%
inhibition (A-375 [2]): Active
inhibition [20]: > 80%
inhibition [21]: > 80%
inhibition (SW620 [22]): inactive
inhibition [3]: > 80%
IC50 (SW-620 [5]; [44]): 2810 nM
inhibition [6]: > 80%
inhibition [15]: > 80%
inhibition [23]: > 80%
inhibition [24]: > 80%
inhibition [25]: > 80%
inhibition [26]: > 80%
inhibition [38]: > 80%
inhibition (A-375 [7]): Active
inhibition [27]: > 80%
inhibition [8]: > 80%
inhibition [28]: > 80%
inhibition [29]: > 80%
inhibition [30]: > 80%
inhibition [31]: > 80%
inhibition [39]: > 80%
inhibition [40]: > 80%
inhibition [32]: > 80%
Activity (SW-620 [10]): Active
IC50 [16]: 48 nM
Activity (A-375 [12]): Active
IC50 [18]: 56 nM
inhibition [33]: > 80%
inhibition [34]: > 80%
inhibition [41]: > 80%
inhibition [42]: > 80%
inhibition [35]: > 80%
inhibition [13]: > 80%
inhibition [37]: > 80%
inhibition [43]: > 80%
